We go through one compound from ChEMBL document CHEMBL2169854, “New insight into the central benzodiazepine receptor-ligand interactions: design, synthesis, biological evaluation, and molecular modeling of 3-substituted 6-phenyl-4H-imidazo[1,5-a][1,4]benzodiazepines and related compounds” (J Med Chem, 2011).

Assay type in all cases: functional, organism-based
Assay [1] deals with Mus musculus. Briefly: […] activity in mouse assessed as effect on spontaneous motility measuring number of movements on plane board at 10 mg/kg, po after 5 mins by hole-board test relative to CMC-treated control. On the set-up: dose 10 mg/kg. The procedure, abridged:
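Mice dosed orally in 1% CMC were placed singly on a 16-hole board for 5 min. Photocells counted plane movements (spontaneous motility) and hole explorations. Groups of 12–15 mice were compared with CMC controls.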

Assay [2] deals with Mus musculus. Briefly: Antiamnesic activity against scopolamine-induced amnesic effect in mouse at 10 mg/kg, po by passive avoidance test. More on the design: dose 10 mg/kg. The method, boiled down:
(§1)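 In a mouse passive-avoidance test, oral doses in 1% CMC were tested against amnesia induced by 1.5 mg/kg scopolamine ip. Retention latency was scored and compared with controls by ANOVA.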

The test system of assay [3] is Mus musculus. Briefly: Antiamnesic activity against scopolamine-induced amnesic effect in mouse assessed as increase in retention latency period at 3 mg/kg, po by passive avoidance test. On the set-up: dose 3 mg/kg. The procedure, abridged: as §1

Each structure is given as a SMILES string. Calls of active or inactive are those of the source. No cut-off for these calls is given here.

For `CCOC(=O)c1ncn2c1CN=C(c1ccc(F)cc1)c1cc(F)ccc1-2`, the outcome with Mus musculus [1] was inactive. Also, the result with Mus musculus [2] and in the assay with Mus musculus [3] was Active.
